Assay results reported in ChEMBL document CHEMBL1147430, “Inhibition of alpha-chymotrypsin with thiol-bearing substrate analogues in the presence of zinc ion” (Bioorg Med Chem Lett, 2004).
Activity calls are given as the source filed them. The rule behind the calls is not given here.

Assays:
[1] = biological target: T1, Chymotrypsinogen B (Homo sapiens, UniProt P17538); assay: Inhibitory activity against chymotrypsinogen in the presence of Zn(II) (500 uM)
Summary of the method: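 Alpha-chymotrypsin at a final 0.4 μg/mL is added to a mix of Suc-AAPF-pNA (300 μM), ZnCl2 (500 μM) and varied inhibitor concentrations in pH 7.5 buffer (50 mM CaCl2, 50 mM Tris). Initial rates are followed at 405 nm at 25 °C. IC50 is read from a plot of % residual activity versus inhibitor concentration.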

[2] = biological target: T1, Chymotrypsinogen B; assay: Inhibitory activity (up to 2 mM) against chymotrypsinogen in the absence of Zn(II); no inhibition

T1 sequence (P17538 34-164 limits assumed, other chains not shown): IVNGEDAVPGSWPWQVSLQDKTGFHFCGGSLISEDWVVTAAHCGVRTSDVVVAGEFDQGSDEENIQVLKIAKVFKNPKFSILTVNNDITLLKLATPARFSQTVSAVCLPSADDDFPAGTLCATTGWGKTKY
T1 sequence (P17538 167-263 limits assumed, other chains not shown): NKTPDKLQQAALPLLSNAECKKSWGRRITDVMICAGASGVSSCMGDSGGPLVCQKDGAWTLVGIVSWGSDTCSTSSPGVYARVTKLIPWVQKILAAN

Row | Structure (SMILES) | IC50 [1] [µM] | inhibition [2]
1 | CC(=O)N[C@H](CS)Cc1ccccc1 | > 800 | inactive
2 | O=C(N[C@@H](CO)Cc1ccccc1)OCc1ccccc1 | > 3000 | inactive
3 | O=C(N[C@H](CS)Cc1ccccc1)c1ccccc1 | 23 | inactive
4 | O=C(N[C@H](CO)Cc1ccccc1)OCc1ccccc1 | > 3000 | –

Now those with a lower IC50 [1], led by results:

Row | IC50 [1] [µM] | inhibition [2] | Structure (SMILES)
5 | 3.8 | inactive | O=C(N[C@H](CS)Cc1ccccc1)OCc1ccccc1
6 | 6 | inactive | O=C(N[C@@H](CS)Cc1ccccc1)OCc1ccccc1
7 | 8 | inactive | O=C(N[C@H](CS)Cc1ccccc1)[C@@H]1CCCN1C(=O)OCc1ccccc1
